In ChEMBL document CHEMBL1153416, “Synthesis and anti-inflammatory properties of 1alpha,25-dihydroxy-16-ene-20-cyclopropyl-24-oxo-vitamin D3, a hypocalcemic, stable metabolite of 1alpha,25-dihydroxy-16-ene-20-cyclopropyl-vitamin D3” (J Med Chem, 2009):
Active and inactive are the calls of the source. The rule behind the calls is not given here.

What follows are compounds tested on PBMC (assay: Inhibition of LPS-induced IL12/23p40 production in human PBMC after 24 hrs by ELISA). Details: not given.
Type: functional, cell-based

SMILES | IC50 [nM]
C=C1/C(=C\C=C2/CCC[C@]3(C)C(C4(CCCC(C)(C)O)CC4)=CC[C@@H]23)C[C@@H](O)C[C@@H]1O | < 0.001
C=C1/C(=C\C=C2/CCC[C@]3(C)C(C4(CCC(=O)C(C)(C)O)CC4)=CC[C@@H]23)C[C@@H](O)C[C@@H]1O | < 0.001

These compounds were tested on PBMC (assay: Inhibition of LPS-induced IL6 production in human PBMC after 24 hrs by ELISA). Details: not given.
Type: functional, cell-based

SMILES | IC50 [nM]
C=C1/C(=C\C=C2/CCC[C@]3(C)C(C4(CCCC(C)(C)O)CC4)=CC[C@@H]23)C[C@@H](O)C[C@@H]1O | 3.2
C=C1/C(=C\C=C2/CCC[C@]3(C)C(C4(CCC(=O)C(C)(C)O)CC4)=CC[C@@H]23)C[C@@H](O)C[C@@H]1O | 3.5

Each compound was assayed on PBMC (assay: Inhibition of LPS-induced TNFalpha production in human PBMC after 24 hrs by ELISA). Details: not given.
Type: functional, cell-based

SMILES | IC50 [nM]
C[C@]12CCC/C(=C\C=C3C[C@@H](O)C[C@H](O)C3)[C@@H]1CC=C2C1(C/C=C/C(O)(C(F)(F)F)C(F)(F)F)CC1 | > 100
C=C1/C(=C\C=C2/CCC[C@]3(C)C(C4(CC#CC(C)(C)O)CC4)=CC[C@@H]23)C[C@@H](O)C[C@@H]1O | 0.001
C[C@]12CCC/C(=C\C=C3C[C@@H](O)C[C@H](O)C3)[C@@H]1CC=C2C1(CC#CC(O)(C(F)(F)F)C(F)(F)F)CC1 | > 100
CC(C)(O)C#CCC1(C2=CC[C@H]3/C(=C/C=C4C[C@@H](O)C[C@H](O)C4)CCC[C@]23C)CC1 | 0.001
C=C1/C(=C\C=C2/CCC[C@]3(C)C(C4(CC#CC(C)(C)O)CC4)=CC[C@@H]23)C[C@@H](O)C[C@@H]1F | > 100
C=C1/C(=C\C=C2/CCC[C@]3(C)C(C4(C/C=C/C(O)(C(F)(F)F)C(F)(F)F)CC4)=CC[C@@H]23)C[C@@H](O)C[C@@H]1F | > 100
C=C1/C(=C\C=C2/CCC[C@]3(C)C(C4(CC#CC(O)(C(F)(F)F)C(F)(F)F)CC4)=CC[C@@H]23)C[C@@H](O)C[C@@H]1O | 1
C=C1/C(=C\C=C2/CCC[C@]3(C)C(C4(C/C=C/C(O)(C(F)(F)F)C(F)(F)F)CC4)=CC[C@@H]23)C[C@@H](O)C[C@@H]1O | > 100

Each compound was assayed against T1, Vitamin D3 receptor (Homo sapiens, UniProt P11473) (assay: Activation of VDR in human THP1 cells assessed as increase in cathelicidin antimicrobial peptide mRNA expression by RT-PCR). Details: not given.
T1 sequence (P11473 whole entry): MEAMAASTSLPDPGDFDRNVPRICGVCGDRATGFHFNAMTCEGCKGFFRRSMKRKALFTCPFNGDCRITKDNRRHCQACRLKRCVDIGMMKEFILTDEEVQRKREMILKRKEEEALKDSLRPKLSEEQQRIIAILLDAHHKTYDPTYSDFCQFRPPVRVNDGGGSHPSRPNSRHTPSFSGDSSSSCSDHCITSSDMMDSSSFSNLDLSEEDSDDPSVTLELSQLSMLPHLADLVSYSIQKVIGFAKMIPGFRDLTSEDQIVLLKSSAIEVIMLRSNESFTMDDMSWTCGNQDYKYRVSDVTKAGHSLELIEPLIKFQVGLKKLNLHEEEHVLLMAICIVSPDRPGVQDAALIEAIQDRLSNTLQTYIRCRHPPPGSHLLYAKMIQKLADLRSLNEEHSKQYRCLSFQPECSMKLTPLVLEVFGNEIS
Type: cell-based, THP-1

SMILES | EC50 [nM]
C=C1/C(=C\C=C2/CCC[C@]3(C)C(C4(CCCC(C)(C)O)CC4)=CC[C@@H]23)C[C@@H](O)C[C@@H]1O | 0.68
C=C1/C(=C\C=C2/CCC[C@]3(C)C(C4(CCC(=O)C(C)(C)O)CC4)=CC[C@@H]23)C[C@@H](O)C[C@@H]1O | 0.69

These compounds were tested against T2, Vitamin D3 receptor (Homo sapiens) (UniProt P11473) (assay: Activation of VDR in human PBMC cells assessed as increase in cathelicidin antimicrobial peptide mRNA expression at 10 pM by RT-PCR). Details: not given.
T2 sequence (whole entry): T1 sequence (P11473 whole entry)
Type: cell-based
Summary of the method: (§1)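 PBMCs were isolated from buffy coats on a Ficoll gradient. Agonists were freshly diluted in ethanol, with ethanol in the test conditions at no more than 0.00025%. RNA was DNase-treated to exclude genomic DNA. Transcripts were quantified by RT-PCR and normalized to the GAPDH signal.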

SMILES | Activity
C=C1/C(=C\C=C2/CCC[C@]3(C)C(C4(CCCC(C)(C)O)CC4)=CC[C@@H]23)C[C@@H](O)C[C@@H]1O | Active
C=C1/C(=C\C=C2/CCC[C@]3(C)C(C4(CCC(=O)C(C)(C)O)CC4)=CC[C@@H]23)C[C@@H](O)C[C@@H]1O | Active

The compounds below were run against T2, Vitamin D3 receptor (Homo sapiens) (assay: Activation of VDR in human PBMC cells assessed as increase in cathelicidin antimicrobial peptide mRNA expression at 100 pM by RT-PCR). Details: not given.
Type: cell-based
Summary of the method: as §1

SMILES | Activity
C=C1/C(=C\C=C2/CCC[C@]3(C)C(C4(CCCC(C)(C)O)CC4)=CC[C@@H]23)C[C@@H](O)C[C@@H]1O | Active
C=C1/C(=C\C=C2/CCC[C@]3(C)C(C4(CCC(=O)C(C)(C)O)CC4)=CC[C@@H]23)C[C@@H](O)C[C@@H]1O | Active

What follows are compounds tested against T2, Vitamin D3 receptor (Homo sapiens) (assay: Activation of VDR in human PBMC cells assessed as increase in 25-hydroxyvitamin D-24-hydroxylase mRNA expression at 10 pM by RT-PCR). Details: not given.
Type: cell-based
Summary of the method: as §1

SMILES | Activity
C=C1/C(=C\C=C2/CCC[C@]3(C)C(C4(CCCC(C)(C)O)CC4)=CC[C@@H]23)C[C@@H](O)C[C@@H]1O | Active
C=C1/C(=C\C=C2/CCC[C@]3(C)C(C4(CCC(=O)C(C)(C)O)CC4)=CC[C@@H]23)C[C@@H](O)C[C@@H]1O | Active

Each compound was assayed against T2, Vitamin D3 receptor (Homo sapiens) (assay: Activation of VDR in human PBMC cells assessed as increase in 25-hydroxyvitamin D-24-hydroxylase mRNA expression at 100 pM by RT-PCR). Details: not given.
Type: cell-based
Summary of the method: as §1

SMILES | Activity
C=C1/C(=C\C=C2/CCC[C@]3(C)C(C4(CCCC(C)(C)O)CC4)=CC[C@@H]23)C[C@@H](O)C[C@@H]1O | Active
C=C1/C(=C\C=C2/CCC[C@]3(C)C(C4(CCC(=O)C(C)(C)O)CC4)=CC[C@@H]23)C[C@@H](O)C[C@@H]1O | Active

The compounds below were run against T1, Vitamin D3 receptor (assay: Activation of VDR in human THP1 cells assessed as increase in 25-hydroxyvitamin D-24-hydroxylase mRNA expression by RT-PCR). Details: not given.
Type: cell-based, THP-1

SMILES | EC50 [nM]
C=C1/C(=C\C=C2/CCC[C@]3(C)C(C4(CCCC(C)(C)O)CC4)=CC[C@@H]23)C[C@@H](O)C[C@@H]1O | 0.68
C=C1/C(=C\C=C2/CCC[C@]3(C)C(C4(CCC(=O)C(C)(C)O)CC4)=CC[C@@H]23)C[C@@H](O)C[C@@H]1O | 0.69

The compounds below were run on PBMC (assay: Inhibition of IFN-gamma production in human PBMC after 5 days by ELISA-based mixed lymphocyte reaction assay). Details: 120 h.
Type: functional, cell-based

SMILES | IC50 [nM]
C[C@]12CCC/C(=C\C=C3C[C@@H](O)C[C@H](O)C3)[C@@H]1CC=C2C1(C/C=C/C(O)(C(F)(F)F)C(F)(F)F)CC1 | 0.012
C=C1/C(=C\C=C2/CCC[C@]3(C)C(C4(CC#CC(C)(C)O)CC4)=CC[C@@H]23)C[C@@H](O)C[C@@H]1O | 0.034
C[C@]12CCC/C(=C\C=C3C[C@@H](O)C[C@H](O)C3)[C@@H]1CC=C2C1(CC#CC(O)(C(F)(F)F)C(F)(F)F)CC1 | 0.014
CC(C)(O)C#CCC1(C2=CC[C@H]3/C(=C/C=C4C[C@@H](O)C[C@H](O)C4)CCC[C@]23C)CC1 | 0.025
C=C1/C(=C\C=C2/CCC[C@]3(C)C(C4(CC#CC(C)(C)O)CC4)=CC[C@@H]23)C[C@@H](O)C[C@@H]1F | 0.016
C=C1/C(=C\C=C2/CCC[C@]3(C)C(C4(C/C=C/C(O)(C(F)(F)F)C(F)(F)F)CC4)=CC[C@@H]23)C[C@@H](O)C[C@@H]1F | 0.065
C=C1/C(=C\C=C2/CCC[C@]3(C)C(C4(CCC(=O)C(C)(C)O)CC4)=CC[C@@H]23)C[C@@H](O)C[C@@H]1O | 0.025
C=C1/C(=C\C=C2/CCC[C@]3(C)C(C4(CC#CC(O)(C(F)(F)F)C(F)(F)F)CC4)=CC[C@@H]23)C[C@@H](O)C[C@@H]1O | 0.045
C=C1/C(=C\C=C2/CCC[C@]3(C)C(C4(C/C=C/C(O)(C(F)(F)F)C(F)(F)F)CC4)=CC[C@@H]23)C[C@@H](O)C[C@@H]1O | 0.04

These compounds were tested on Mus musculus (assay: Induction of hypercalceimia in orally dosed C57BL/6 mouse administered daily for 4 days by colorimetric assay). Details: not given.
Type: functional
Summary of the method: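 Eight-week-old female C57BL/6 mice, 3 per group, were given one oral dose daily for 4 days in miglyol, at 0.01 to 300 µg/kg. Serum was taken by tail bleed on day 5 and calcium measured colorimetrically.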

SMILES | MTD [µg/kg]
C=C1/C(=C\C=C2/CCC[C@]3(C)C(C4(CCCC(C)(C)O)CC4)=CC[C@@H]23)C[C@@H](O)C[C@@H]1O | 1
C=C1/C(=C\C=C2/CCC[C@]3(C)[C@@H]([C@H](C)CCCC(C)(C)O)CC[C@@H]23)C[C@@H](O)C[C@@H]1O [CALCITRIOL] | 0.3
C=C1/C(=C\C=C2/CCC[C@]3(C)C(C4(CCC(=O)C(C)(C)O)CC4)=CC[C@@H]23)C[C@@H](O)C[C@@H]1O | 3
